{"source": "ChEMBL document CHEMBL5236592", "about": "“Induction of Ferroptosis in Glioblastoma and Ovarian Cancers by a New Pyrrole Tubulin Assembly Inhibitor” (J Med Chem, 2022)", "key": {"[1]": {"system": "Mus musculus", "assay": "Upregulation of Cbs mRNA expression in tumor of BALB/C nu/nu mouse xenografted with human U-87 MG cells at 25 mg/kg, ip administered every 2 days for 40 days by qPCR analysis", "format": "functional, organism-based", "details": "time 40.0 day", "procedure,_shortened": "(§1)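 Female BALB/c nu/nu mice bearing sc U-87 MG or SKOV-3 xenografts were dosed ip at 25 mg/kg (100 μL) every 2 days, or given saline, and tumors were taken at day 40. RNA was extracted from about 20 mg of tissue. qPCR ran 40 cycles (95 °C 15 min; 94 °C 20 s; 60 °C 34 s) on a 69-gene panel. Fold change was by 2^–ΔΔCt, with ≥1.5 counted as increased.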"}, "[2]": {"system": "Mus musculus", "assay": "Upregulation of FTL mRNA expression in tumor of BALB/C nu/nu mouse xenografted with human U-87 MG cells at 25 mg/kg, ip administered every 2 days for 40 days by qPCR analysis", "format": "functional, organism-based", "details": "time 40.0 day", "procedure,_shortened": "as §1"}, "[3]": {"system": "T-cell line", "assay": "Cytotoxicity against human primary T-lymphocytes assessed as reduction in cell viability at 0.1 uM incubated for 48 to 72 hrs by Annexin V- APC/PI staining based flow cytometry analysis", "format": "toxicity", "details": "time 48-72 hrs", "procedure,_shortened": "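T lymphocytes negatively selected from healthy-donor PBMCs isolated by density gradient. Cultured at 1.5 × 10^6/mL with 0.1, 1.0 or 2.5 μM compound, DMSO vehicle or untreated, for 48 or 72 h. Stained with annexin V-APC and propidium iodide; early and late apoptotic fractions counted by flow cytometry.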"}, "[4]": {"system": "Mus musculus", "assay": "Upregulation of Cisd1 mRNA expression in tumor of BALB/C nu/nu mouse xenografted with human SK-OV-3 cells at 25 mg/kg, ip administered every 2 days for 40 days by qPCR analysis", "format": "functional, organism-based", "details": "time 40.0 day", "procedure,_shortened": "as §1"}, "[5]": {"system": "Mus musculus", "assay": "Upregulation of Ireb2 mRNA expression in tumor of BALB/C nu/nu mouse xenografted with human U-87 MG cells at 25 mg/kg, ip administered every 2 days for 40 days by qPCR analysis", "format": "functional, organism-based", "details": "time 40.0 day", "procedure,_shortened": "(§2)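 Female BALB/c nu/nu mice, 10 weeks old, 4 per group. Inoculated s.c. with 1 × 10^8 cells/mL of log-phase U-87 MG or SKOV-3 cells. Dosed i.p. with 100 μL at 25 mg/kg every 2 days; controls got 100 μL saline. Tumors harvested on day 40. RNA extracted from about 20 mg of tissue. qPCR panel of 69 genes, 40 cycles (94 °C 20 s, 60 °C 34 s). Analysed by 2–ΔΔCt; fold ≥1.5 taken as increased.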"}, "[6]": {"system": "U-87MG ATCC", "assay": "Antitumor activity against human U-87 MG cells xenografted in BALB/C nu/nu mouse assessed as reduction in tumor growth at 25 mg/kg, ip administered every 2 days for 40 days", "format": "functional, organism-based", "details": "time 40.0 day", "procedure,_shortened": "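Female BALB/c nu/nu mice, 10 weeks old, 4 per group. Received subcutaneous U-87 MG or SKOV-3 cells (1 × 10^8 cells/mL, harvested in log phase). Dosed ip with 100 μL at 25 mg/kg every 2 days; controls got 100 μL saline on the same schedule. Sacrificed at 40 days; tumors weighed, volume = ab²/2. Tumor sections (6 μm, paraffin) stained by immunofluorescence for Ki67 or CD31 with Alexa Fluor 488 secondary.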"}, "[7]": {"system": "Mus musculus", "assay": "Upregulation of TFRC mRNA expression in tumor of BALB/C nu/nu mouse xenografted with human SK-OV-3 cells at 25 mg/kg, ip administered every 2 days for 40 days by qPCR analysis", "format": "functional, organism-based", "details": "time 40.0 day", "procedure,_shortened": "as §2"}, "[8]": {"system": "Mus musculus", "assay": "Upregulation of Nfe2l2 mRNA expression in tumor of BALB/C nu/nu mouse xenografted with human U-87 MG cells at 25 mg/kg, ip administered every 2 days for 40 days by qPCR analysis", "format": "functional, organism-based", "details": "time 40.0 day", "procedure,_shortened": "as §2"}, "[9]": {"system": "Mus musculus", "assay": "Upregulation of Akr1c1 mRNA expression in tumor of BALB/C nu/nu mouse xenografted with human SK-OV-3 cells at 25 mg/kg, ip administered every 2 days for 40 days by qPCR analysis", "format": "functional, organism-based", "details": "time 40.0 day", "procedure,_shortened": "as §1"}, "[10]": {"system": "SK-OV-3", "assay": "Induction of ferroptosis-mediated antitumor activity against human SK-OV-3 cells xenografted in BALB/C nu/nu mouse assessed as reduction in GPX4 protein expression in tumor at 25 mg/kg, ip administered every 2 days for 40 days by immunofluoresence staining based assay", "format": "functional, organism-based", "details": "time 40.0 day", "procedure,_shortened": "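Xenografts of U-87 MG or SKOV-3 (1 × 10^8 cells/mL, sc) in female BALB/c nu/nu mice, 4 per group. Treated ip at 25 mg/kg in 100 μL every 2 days versus saline, tumors collected at day 40. Paraffin sections (6 μm) were blocked at 37 °C for 30 min, then incubated with rabbit anti-GPX4 or anti-FTH1 and then Alexa Fluor 488 anti-rabbit, each for 45 min at 37 °C.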"}, "[11]": {"system": "Mus musculus", "assay": "Upregulation of Sat1 mRNA expression in tumor of BALB/C nu/nu mouse xenografted with human SK-OV-3 cells at 25 mg/kg, ip administered every 2 days for 40 days by qPCR analysis", "format": "functional, organism-based", "details": "time 40.0 day", "procedure,_shortened": "as §2"}, "[12]": {"system": "SK-OV-3", "assay": "Induction of ferroptosis-mediated antitumor activity against human SK-OV-3 cells xenografted in BALB/C nu/nu mouse assessed as increase in Fe2+ level in tumor at 25 mg/kg, ip administered every 2 days for 40 days", "format": "functional, organism-based", "details": "time 40.0 day", "procedure,_shortened": "(§3)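 U-87 MG or SKOV-3 sc xenografts (1 × 10^8 cells/mL) in female BALB/c nu/nu mice, 4 per group. Given 25 mg/kg ip in 100 μL every 2 days, or saline. Tumors harvested on day 40 and assayed for LPO, MDA, lactic acid, total glutathione (GSH + GSSG), ATP and Fe2+.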"}, "[13]": {"system": "Mus musculus", "assay": "Upregulation of Ttc35 mRNA expression in tumor of BALB/C nu/nu mouse xenografted with human SK-OV-3 cells at 25 mg/kg, ip administered every 2 days for 40 days by qPCR analysis", "format": "functional, organism-based", "details": "time 40.0 day", "procedure,_shortened": "as §2"}, "[14]": {"system": "U-87MG ATCC", "assay": "Induction of ferroptosis-mediated antitumor activity against human U-87 MG cells xenografted in BALB/C nu/nu mouse assessed as increase in […] level in tumor at 25 mg/kg, ip administered every 2 days for 40 days by biochemical analysis", "format": "functional, organism-based", "details": "time 40.0 day", "procedure,_shortened": "as §3"}, "[15]": {"system": "Mus musculus", "assay": "Upregulation of Gls2 mRNA expression in tumor of BALB/C nu/nu mouse xenografted with human SK-OV-3 cells at 25 mg/kg, ip administered every 2 days for 40 days by qPCR analysis", "format": "functional, organism-based", "details": "time 40.0 day", "procedure,_shortened": "as §1"}, "[16]": {"system": "Mus musculus", "assay": "Upregulation of Sqs mRNA expression in tumor of BALB/C nu/nu mouse xenografted with human SK-OV-3 cells at 25 mg/kg, ip administered every 2 days for 40 days by qPCR analysis", "format": "functional, organism-based", "details": "time 40.0 day", "procedure,_shortened": "as §2"}, "[17]": {"system": "Mus musculus", "assay": "Upregulation of Sat1 mRNA expression in tumor of BALB/C nu/nu mouse xenografted with human U-87 MG cells at 25 mg/kg, ip administered every 2 days for 40 days by qPCR analysis", "format": "functional, organism-based", "details": "time 40.0 day", "procedure,_shortened": "as §2"}, "[18]": {"system": "Mus musculus", "assay": "Upregulation of Gls2 mRNA expression in tumor of BALB/C nu/nu mouse xenografted with human U-87 MG cells at 25 mg/kg, ip administered every 2 days for 40 days by qPCR analysis", "format": "functional, organism-based", "details": "time 40.0 day", "procedure,_shortened": "as §2"}}, "note": "Calls of active or inactive are those of the source. No cut-off for these calls is given here.", "data": [{"smiles": "COc1cc(C(=O)c2cn(-c3ncccn3)cc2-c2ccco2)cc(OC)c1OC", "values": [{"measurement": "Activity", "setting": "[1]", "value": "Active"}, {"measurement": "Activity", "setting": "[2]", "value": "Active"}, {"measurement": "Activity", "setting": "[3]", "value": "Non-Toxic"}, {"measurement": "Activity", "setting": "[4]", "value": "Active"}, {"measurement": "Activity", "setting": "[5]", "value": "Active"}, {"measurement": "Activity", "setting": "[6]", "value": "Active"}, {"measurement": "Activity", "setting": "[7]", "value": "Active"}, {"measurement": "Activity", "setting": "[8]", "value": "Active"}, {"measurement": "Activity", "setting": "[9]", "value": "Active"}, {"measurement": "Activity", "setting": "[10]", "value": "Active"}, {"measurement": "Activity", "setting": "[11]", "value": "Active"}, {"measurement": "Activity", "setting": "[12]", "value": "Active"}, {"measurement": "Activity", "setting": "[13]", "value": "Active"}, {"measurement": "Activity", "setting": "[14]", "value": "Active"}, {"measurement": "Activity", "setting": "[15]", "value": "Active"}, {"measurement": "Activity", "setting": "[16]", "value": "Active"}, {"measurement": "Activity", "setting": "[17]", "value": "Active"}, {"measurement": "Activity", "setting": "[18]", "value": "Active"}]}]}
